{"source": "paper PMC2193166", "about": "(The Journal of Experimental Medicine, 2000)", "key": {"[1]": {"target": "B/A254 (Homo sapiens, UniProt P25090+Q15722)", "test": "^3H-LTB4 binding, B/A254-transfected HEK293 cells"}, "[2]": {"system": "human PMNs", "test": "Human PMN chemotaxis, 48-well microchamber", "type": "cell-based", "in_short": "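Freshly isolated human PMNs were preincubated with vehicle or test compound (10 nM) for 30 min at 37°C and loaded at 5 × 10^4/well into the upper wells of a 48-well chamber fitted with an uncoated 5-μm polycarbonate membrane. The lower wells held peptide (1 nM), test compound, or vehicle (RPMI, 0.1% ethanol). After 60 min at 37°C, migrated cells were Diff-Quik stained and counted by light microscopy. Migration index was chemoattractant over vehicle; three donors.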"}, "[3]": {"system": "PMNs", "test": "Direct binding of ^125I-labeled MHC binding peptide with PMNs", "design": "species or system human", "settings": "n = 3, data not shown"}, "[4]": {"target": "T1, ALXR (Homo sapiens, UniProt P25090)", "T1 sequence (P25090 1-351)": "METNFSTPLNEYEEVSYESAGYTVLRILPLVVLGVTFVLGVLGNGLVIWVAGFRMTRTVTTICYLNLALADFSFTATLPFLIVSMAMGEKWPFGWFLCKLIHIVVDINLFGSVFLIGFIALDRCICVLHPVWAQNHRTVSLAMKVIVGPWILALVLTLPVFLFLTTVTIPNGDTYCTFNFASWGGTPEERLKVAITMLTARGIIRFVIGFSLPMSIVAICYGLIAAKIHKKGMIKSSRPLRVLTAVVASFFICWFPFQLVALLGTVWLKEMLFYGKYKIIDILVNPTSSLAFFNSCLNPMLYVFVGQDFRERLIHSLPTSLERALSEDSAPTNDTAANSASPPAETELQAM", "settings": "cited from earlier work"}}, "note": "No end group written: not given here. *: point of attachment. 125I = [125I]*"}
{"compound": "CCCCC/C=C\\C[C@@H](O)/C=C/C=C\\C=C\\[C@@H](O)CCCC(=O)O", "note": "[^3H-LTB4, [5,6,8,9,11,12, 14,15-^3H]-LTB4]", "values": [{"measurement": "specific ^3H-LTB4 binding (in words)", "setting": "[1]", "value": "failed to specifically bind"}]}
{"compound": "^125I-labeled peptide: MHC binding peptide iodinated at the Tyr residue (MY(125I)FINILTL)", "values": [{"measurement": "PMN chemotaxis (in words)", "setting": "[2]", "value": "did not promote PMN chemotaxis"}, {"measurement": "specific binding to PMNs", "setting": "[3]", "value": "nor did it show specific binding"}]}
{"compound": "serum amyloid protein A [SAA]", "values": [{"measurement": "concentration required to evoke responses", "setting": "[4]", "value": "micromolar"}]}
